Consider 18 compounds from article PMC3947851 (Bioorganic & medicinal chemistry, 2012).

Structures are written as SMILES. Converted amounts (≈) assume the structure as drawn. Counter-ions that a name gives are not always drawn.

Data set [1] has as its target T1, SaFtsZ (Staphylococcus aureus, UniProt P0A031).
T1 sequence (P0A031 1-390): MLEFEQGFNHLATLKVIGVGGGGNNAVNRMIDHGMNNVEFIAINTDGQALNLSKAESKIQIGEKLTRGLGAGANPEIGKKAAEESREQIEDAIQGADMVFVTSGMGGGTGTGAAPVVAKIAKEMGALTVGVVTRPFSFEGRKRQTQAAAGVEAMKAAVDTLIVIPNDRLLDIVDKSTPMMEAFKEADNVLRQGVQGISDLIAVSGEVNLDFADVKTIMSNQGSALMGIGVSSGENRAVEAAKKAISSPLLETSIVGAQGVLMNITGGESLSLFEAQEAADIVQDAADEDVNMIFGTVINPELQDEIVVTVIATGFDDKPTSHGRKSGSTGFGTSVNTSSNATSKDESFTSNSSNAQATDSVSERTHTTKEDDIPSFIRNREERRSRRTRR
Description: FtsZ polymerization assay. It is filed as biochemical. Particulars: for Impact on SaFtsZ polymerization (A340) / Stability of compound-induced SaFtsZ polymers to added GDP: compound 40 μg/mL, 1 mM GTP; for Impact on SaFtsZ polymerization (A340): 10 μM SaFtsZ, 25 °C; for Stability of compound-induced SaFtsZ polymers to added GDP: 1 mM GDP added.

Data set [2] addresses microtubule-associated protein (MAP)-rich porcine β-tubulin (Sus scrofa, UniProt P02554). Put plainly: Tubulin polymerization assay. It is filed as biochemical. The settings on record: tubulin 2 mg/mL. In short, it runs like this:
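MAP-rich porcine tubulin (70% tubulin, 30% MAPs) at 2 mg/mL with 1 mM GTP in 80 mM PIPES NaOH (pH 7.0), 2 mM MgCl2, 1 mM EGTA. Test compound 40 μg/mL, paclitaxel 25 μg/mL or nocodazole 10 μg/mL as comparators, or DMSO vehicle. Turbidity (A340) read continuously at 37 °C over 60 min.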

Data set [3] is described as follows: MTT cytotoxicity assay, HEK293. It is filed as cell-based, human. The settings on record: human, HEK293 cells. In short, it runs like this:
(§1)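 MTT tetrazolium assay in 96-well plates. Cells were grown […] at 37 °C in 5% CO2 and passaged in DMEM. Each well was seeded with 1500 cells, and triplicate wells were exposed continuously to varying concentrations of test compound for four days. MTT was read at the end of day 4, and IC50 was determined.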
In general terms: Tetrazolium dyes change colour on reduction, which living cells bring about.

Data set [4] is described as follows: MTT cytotoxicity assay, MDCK. It is filed as cell-based, canine. The settings on record: dog, MDCK cells. In short, it runs like this: as §1
Data set [5] has as its system HEK293 cells. Description: MTT cytotoxicity assay, HEK293. It is filed as cell-based, human. Particulars: 10 μM, MTT. In short, it runs like this:
as §1

For data set [6], the target named is T1, SaFtsZ. Description: FtsZ GTPase assay. It is filed as biochemical. Particulars: for Concentration dependence of the impact on SaFtsZ GTPase activity: 10 μM SaFtsZ, Fig. 4.
The subject of data set [7] is S. aureus 8325-4 (MSSA). Put plainly: MIC assay, CLSI broth microdilution, MSSA. The settings on record: Staphylococcus aureus, 24 h, read-out: MIC S. aureus 8325-4 (MSSA), lowest concentration at which growth is ≥90% inhibited, CAMH broth, 37 °C. It is filed as cell-based. A general note: Broth dilution looks for growth in wells or tubes with falling amounts of substance.

microtubule-associated protein (MAP)-rich porcine β-tubulin, sequence (P02554 whole entry): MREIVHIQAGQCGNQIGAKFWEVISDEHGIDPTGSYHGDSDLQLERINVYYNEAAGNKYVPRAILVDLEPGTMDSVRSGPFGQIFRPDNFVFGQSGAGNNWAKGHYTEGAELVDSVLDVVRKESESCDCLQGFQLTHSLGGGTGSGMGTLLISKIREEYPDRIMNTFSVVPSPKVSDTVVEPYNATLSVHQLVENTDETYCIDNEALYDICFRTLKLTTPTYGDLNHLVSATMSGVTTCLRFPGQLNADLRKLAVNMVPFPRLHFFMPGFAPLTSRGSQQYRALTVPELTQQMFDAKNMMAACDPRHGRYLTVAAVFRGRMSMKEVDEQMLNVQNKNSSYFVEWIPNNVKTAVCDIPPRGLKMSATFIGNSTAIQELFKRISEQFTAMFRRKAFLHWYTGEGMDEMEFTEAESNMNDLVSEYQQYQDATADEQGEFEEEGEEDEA
microtubule-associated protein (MAP)-rich porcine β-tubulin, sequence (P02550 whole entry partner): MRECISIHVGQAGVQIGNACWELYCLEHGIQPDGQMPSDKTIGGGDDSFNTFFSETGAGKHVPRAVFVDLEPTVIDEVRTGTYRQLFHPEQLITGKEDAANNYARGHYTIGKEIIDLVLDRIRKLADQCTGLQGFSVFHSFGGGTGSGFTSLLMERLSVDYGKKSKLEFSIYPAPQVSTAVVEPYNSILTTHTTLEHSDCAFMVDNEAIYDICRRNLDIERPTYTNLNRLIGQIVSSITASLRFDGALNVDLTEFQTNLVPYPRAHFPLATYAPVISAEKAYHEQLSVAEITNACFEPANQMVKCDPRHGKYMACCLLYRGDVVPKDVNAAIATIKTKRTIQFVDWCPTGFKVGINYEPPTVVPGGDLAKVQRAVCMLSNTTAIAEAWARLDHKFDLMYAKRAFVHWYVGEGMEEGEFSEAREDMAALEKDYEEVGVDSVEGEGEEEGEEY

Consider `COc1ccc2cc3[n+](cc2c1OC)CCc1cc2c(cc1-3)OCO2` [Berberine, berberine, reference compound], for which the “Impact on SaFtsZ polymerization (A340)” value in data set [1] is “did not significantly impact SaFtsZ polymerization”.

In the case of `COc1cc2cc(-c3cccc(C(C)(C)C)c3)nc(C)c2cc1OC` [Compound 4a, 3-(3-(t-Butyl)phenyl)-6,7-dimethoxy-1-methylisoquino line], the “Impact on SaFtsZ polymerization (A340)” value in data set [1] is listed as “did not significantly impact SaFtsZ polymerization”.

Take `COc1cc2cc(-c3cccc(-c4ccc(-c5ccccc5)cc4)c3)[n+](C)c(C)c2cc1OC.[I-]` [Compound 5b, 3-([1,1′:4′,1″-Terphenyl]-3-yl)-6,7-dimethoxy-1,2-dimethy lisoquinolin-2-ium iodide]: the “Impact on SaFtsZ polymerization (A340)” value in data set [1] was “stimulate SaFtsZ polymerization”.

With `COc1cc2cc(-c3cccc(-c4ccc(C(C)(C)C)cc4)c3)nc(C)c2cc1OC` [Compound 7a, 3-(4′-(t-Butyl)-[1,1′-biphenyl]-3-yl)-6,7-dimethoxy-1-methylisoquinoline], the “Impact on SaFtsZ polymerization (A340)” value in data set [1] is reported as “did not significantly impact SaFtsZ polymerization”.

With `COc1cc2cc(-c3cccc(-c4ccc(C(C)(C)C)cc4)c3)[n+](C)c(C)c2cc1OC.[I-]` [Compound 7b, 3-(4′-(t-Butyl)-[1,1′-biphenyl]-3-yl)-6,7-dimethoxy-1,2-dimethylisoquinolin-2-ium iodide], in data set [1], the “Impact on SaFtsZ polymerization (A340)” value is given as “stimulate SaFtsZ polymerization” and the “Stability of compound-induced SaFtsZ polymers to added GDP” value (from here on “Stability”) is recorded as “stable to the depolymerizing effects of GDP”. Further, the “Impact on polymerization of porcine β-tubulin (A340)” value (“Impact on polymerization” below) in data set [2] (compound 40 μg/mL, 37 °C) was “neither 7b nor 19a exert a significant impact”.

As a reminder, the IC50 is the concentration needed to halve the response being measured. High values mean weaker potency in that assay, low ones greater potency in that assay. Regarding `COc1cc2cc(-c3cccc(-c4ccccc4)c3)nc(N=C(N)N)c2cc1OC` [Compound 10a, 2-(3-([1,1′-biphenyl]-3-yl)-6,7-dimethoxyisoquinolin-1-yl)guanidine], the IC50 at 4 days in data set [3] and in data set [4] was 2200 to 3500 nM in each case.

Take `COc1cc2cc(-c3cccc(-c4ccccc4)c3)nc(CN=C(N)N)c2cc1OC` [Compound 13a, 2-((3-([1,1′-biphenyl]-3-yl)-6,7-dimethoxyisoquinolin-1-yl)methyl)guanidine trifluo roacetate]: the “Human cell toxicity at the highest concentration tested” value (shortened to “Human cell toxicity”) in data set [5] was “no significant human cell toxicity”.

As for `COc1cc2cc(-c3cccc(-c4ccccc4)c3)nc(CCN=C(N)N)c2cc1OC` [Compound 15a, 2-(2-(3-([1,1′-Biphenyl]-3-yl)-6,7-dimethoxyisoquinolin-1-yl)ethyl)guanidine], the “Human cell toxicity” value in data set [5] is “no significant human cell toxicity”. The “Impact on SaFtsZ polymerization (A340)” value in data set [1] was “stimulate SaFtsZ polymerization”. In addition, in data set [6], the “Concentration dependence of the impact on SaFtsZ GTPase activity” value was “stimulate GTPase activity at lower concentrations, followed by inhibition at higher concentrations”.

Consider `COc1cc2cc(-c3cccc(C(C)(C)C)c3)nc(CN)c2cc1OC` [Compound 16a, (3-(3-(t-Butyl)phenyl)-6,7-dimethoxyisoquinolin-1-yl)methanamine], for which the “Human cell toxicity” value in data set [5] is given as “no significant human cell toxicity”.

In the case of `COc1cc2cc(-c3cccc(C(C)(C)C)c3)nc(CCN)c2cc1OC` [Compound 17a, 2-(3-(3-(t-Butyl)phenyl)-6,7-dimethoxyisoquinolin-1-yl)ethanamine], the IC50 at 4 days in data set [3] is 2200 to 3500 nM. For the same compound, in data set [1], the “Impact on SaFtsZ polymerization (A340)” value is “stimulate SaFtsZ polymerization” and the “Stability” value was “stable to the depolymerizing effects of GDP”. The same compound displayed an IC50 at 4 days in data set [4] of 2200 to 3500 nM.

As to `COc1cc2cc(-c3cccc(C(C)(C)C)c3)nc(C/N=C(/C)N)c2cc1OC` [Compound 18a, N′-((3-(3-(t-butyl)phenyl)-6,7-dimethoxyisoquinolin-1-yl)methyl)acetimidamide], in data set [1], the “Impact on SaFtsZ polymerization (A340)” value is reported as “stimulate SaFtsZ polymerization”. For the same compound, the “Concentration dependence of the impact on SaFtsZ GTPase activity” value in data set [6] is listed as “stimulate GTPase activity at lower concentrations, followed by inhibition at higher concentrations”.

Consider `COc1cc2cc(-c3cccc(C(C)(C)C)c3)nc(CN=C(N)N)c2cc1OC` [Compound 19a, 2-((3-(3-(t-Butyl)phenyl)-6,7-dimethoxyisoquinolin-1-yl)methyl)guanidine], for which the “Impact on SaFtsZ polymerization (A340)” value in data set [1] is listed as “stimulate SaFtsZ polymerization”. Besides, the “Impact on polymerization” value in data set [2] (compound 40 μg/mL, 37 °C) is given as “neither 7b nor 19a exert a significant impact”.

As for `COc1cc2cc(-c3cccc(C(C)(C)C)c3)nc(CCN=C(N)N)c2cc1OC` [Compound 20a, 2-(2-(3-(3-(t-Butyl)phenyl)-6,7-dimethoxyisoquinolin-1-yl)ethyl)guanidine], in data set [1] (20, 30 and 40 μg/mL), the “Concentration dependence of the enhancement of SaFtsZ polymerization” value is “enhances SaFtsZ polymerization increases with increasing compound concentration”. Also, in data set [1], the “Impact on SaFtsZ polymerization (A340)” value is “stimulate SaFtsZ polymerization” and the “Stability” value was “stable to the depolymerizing effects of GDP”. Moreover, the MIC in data set [7] is 2 to 4 µg/mL (≈ 4.92 to 9.84 µM).

On to `COc1cc2cc(-c3cccc(-c4ccc(C(C)(C)C)cc4)c3)nc(CN=C(N)N)c2cc1OC` [Compound 21a, 2-((3-(4′-(t-Butyl)-[1,1′-biphenyl]-3-yl)-6,7-dimethoxyisoquinolin-1-yl)methyl)guanidine trifluoroacetate], for which the MIC in data set [7] was in the range of 2 to 4 µg/mL.

With `NC(=O)c1c(F)ccc(OCc2nc3cc(Cl)cnc3s2)c1F` [PC190723, reference compound], in data set [1], the “Impact on SaFtsZ polymerization (A340)” value is given as “stimulate SaFtsZ polymerization”.

As to `CN[C@H](CC(C)C)C(=O)N[C@H]1C(=O)N[C@@H](CC(N)=O)C(=O)N[C@H]2C(=O)N[C@H]3C(=O)N[C@H](C(=O)N[C@H](C(=O)O)c4cc(O)cc(O)c4-c4cc3ccc4O)[C@H](O)c3ccc(c(Cl)c3)Oc3cc2cc(c3O[C@@H]2O[C@H](CO)[C@@H](O)[C@H](O)[C@H]2O[C@H]2C[C@](C)(N)[C@H](O)[C@H](C)O2)Oc2ccc(cc2Cl)[C@H]1O` [Vancomycin, reference compound], the “Impact on SaFtsZ polymerization (A340)” value in data set [1] is recorded as “no impact on the polymerization of SaFtsZ”. Further, the “Percent GTPase activity” value in data set [6] (40 μg/mL, percentage of activity with vehicle (DMSO) alone, mean of two ± SD) is on record as “no significant impact”.

For the compound `COC(=O)Nc1nc2cc(C(=O)c3cccs3)ccc2[nH]1` [nocodazole, reference compound], the “Impact on polymerization” value in data set [2] (10 μg/mL, positive control) is given as “produce their expected impacts on tubulin polymerization dynamics”.

Regarding `CC(=O)O[C@H]1C(=O)[C@@]2(C)[C@H]([C@H](OC(=O)c3ccccc3)[C@]3(O)C[C@H](OC(=O)[C@H](O)[C@@H](NC(=O)c4ccccc4)c4ccccc4)C(C)=C1C3(C)C)[C@]1(OC(C)=O)CO[C@@H]1C[C@@H]2O` [paclitaxel, reference compound], in data set [2] (25 μg/mL, positive control), the “Impact on polymerization” value was “produce their expected impacts on tubulin polymerization dynamics”.
